From ChEMBL document CHEMBL1142374, “Rational design of 4-amino-5,6-diaryl-furo[2,3-d]pyrimidines as potent glycogen synthase kinase-3 inhibitors” (Bioorg Med Chem Lett, 2008)
One block for each compound: values may come before it.

Legend:
[1] = target: Glycogen synthase kinase-3 beta (Homo sapiens, UniProt P49841); assay: Inhibition of human GSK3-beta by fluorescence anisotropy binding assay
Method in brief: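 Competitive fluorescence anisotropy binding against a fluorescently labelled inhibitor. Compound typically 24 pM–25 µM final, DMSO <3%. Equilibrated 60–180 min at ambient temperature; anisotropy read at ex 485/em 535 nm. Assay error ±0.2 log units.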

[2] = target: RAC-alpha serine/threonine-protein kinase (Homo sapiens) (UniProt P31749); assay: Inhibition of PKBa at 10 uM
Sequence of RAC-alpha serine/threonine-protein kinase (Homo sapiens) (P31749 whole entry): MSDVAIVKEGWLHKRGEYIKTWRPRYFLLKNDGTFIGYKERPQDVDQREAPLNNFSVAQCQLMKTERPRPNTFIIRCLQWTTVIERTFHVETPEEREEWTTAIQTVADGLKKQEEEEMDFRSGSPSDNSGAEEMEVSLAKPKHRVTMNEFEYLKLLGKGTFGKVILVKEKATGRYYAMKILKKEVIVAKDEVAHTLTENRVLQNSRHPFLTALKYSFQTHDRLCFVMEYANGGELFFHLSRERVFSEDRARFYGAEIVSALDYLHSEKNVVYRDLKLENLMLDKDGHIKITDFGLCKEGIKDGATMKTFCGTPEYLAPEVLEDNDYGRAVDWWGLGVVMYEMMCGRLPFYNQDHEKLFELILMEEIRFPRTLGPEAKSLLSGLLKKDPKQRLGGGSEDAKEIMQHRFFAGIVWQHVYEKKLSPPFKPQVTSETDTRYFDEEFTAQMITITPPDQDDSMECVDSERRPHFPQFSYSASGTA

[3] = Inhibition of PKA at 10 uM
[4] = target: Mitogen-activated protein kinase 8 (Homo sapiens) (UniProt P45983); assay: Inhibition of JNK1 at 10 uM
Sequence of Mitogen-activated protein kinase 8 (Homo sapiens) (P45983 whole entry): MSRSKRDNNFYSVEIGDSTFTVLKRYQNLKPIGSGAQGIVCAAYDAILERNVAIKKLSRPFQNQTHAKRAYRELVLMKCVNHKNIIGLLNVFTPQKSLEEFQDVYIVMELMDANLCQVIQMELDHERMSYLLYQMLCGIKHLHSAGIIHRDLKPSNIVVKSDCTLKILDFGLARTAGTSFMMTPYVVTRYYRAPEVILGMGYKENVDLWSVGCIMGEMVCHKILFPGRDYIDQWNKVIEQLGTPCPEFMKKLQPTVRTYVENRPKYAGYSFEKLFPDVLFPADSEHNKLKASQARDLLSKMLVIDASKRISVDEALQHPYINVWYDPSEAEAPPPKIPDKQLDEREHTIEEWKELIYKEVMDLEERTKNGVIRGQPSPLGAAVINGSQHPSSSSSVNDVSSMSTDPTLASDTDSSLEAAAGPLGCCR

[5] = target: T1, Serine/threonine-protein kinase Chk1 (Homo sapiens) (UniProt O14757); assay: Inhibition of CHK1 at 10 uM
T1 sequence (whole entry): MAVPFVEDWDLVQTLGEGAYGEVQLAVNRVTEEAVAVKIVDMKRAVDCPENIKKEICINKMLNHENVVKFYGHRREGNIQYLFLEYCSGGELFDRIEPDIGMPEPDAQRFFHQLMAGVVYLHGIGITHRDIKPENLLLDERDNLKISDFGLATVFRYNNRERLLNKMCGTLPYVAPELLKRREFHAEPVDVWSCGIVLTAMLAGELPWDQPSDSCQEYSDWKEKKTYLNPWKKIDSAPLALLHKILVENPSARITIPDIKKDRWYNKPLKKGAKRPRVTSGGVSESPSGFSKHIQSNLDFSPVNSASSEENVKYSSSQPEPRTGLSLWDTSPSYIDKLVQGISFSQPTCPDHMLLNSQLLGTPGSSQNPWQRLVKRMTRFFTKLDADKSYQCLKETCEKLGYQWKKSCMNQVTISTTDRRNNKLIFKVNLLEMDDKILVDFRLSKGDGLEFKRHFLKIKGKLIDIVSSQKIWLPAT

[6] = Inhibition of AMPK at 10 uM
[7] = target: Cyclin-dependent kinase 2 (Homo sapiens) (UniProt P24941); assay: Inhibition of CDK2 at 10 uM
[8] = target: T2, Serine/threonine-protein kinase Sgk1 (Homo sapiens) (UniProt O00141); assay: Inhibition of SGK at 10 uM
T2 sequence (whole entry): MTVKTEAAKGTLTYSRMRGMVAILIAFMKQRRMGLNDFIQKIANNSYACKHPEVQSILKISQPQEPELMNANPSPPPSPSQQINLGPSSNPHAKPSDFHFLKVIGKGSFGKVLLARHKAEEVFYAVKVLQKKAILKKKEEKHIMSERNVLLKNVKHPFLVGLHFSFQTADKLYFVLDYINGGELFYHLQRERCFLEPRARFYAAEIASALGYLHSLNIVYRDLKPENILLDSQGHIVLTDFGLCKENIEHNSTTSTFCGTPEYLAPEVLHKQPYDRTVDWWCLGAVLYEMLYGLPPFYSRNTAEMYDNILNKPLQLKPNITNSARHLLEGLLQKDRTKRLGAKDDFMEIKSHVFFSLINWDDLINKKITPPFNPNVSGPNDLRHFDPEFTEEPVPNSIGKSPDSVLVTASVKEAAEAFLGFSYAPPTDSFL

[9] = target: Glycogen synthase kinase-3 beta (Rattus norvegicus, UniProt P18266); assay: Inhibition of rat GSK3-beta in L6 cells assessed as accumulation of glycogen; assay type: cell-based
Sequence of Glycogen synthase kinase-3 beta (Rattus norvegicus, UniProt P18266) (P18266 whole entry): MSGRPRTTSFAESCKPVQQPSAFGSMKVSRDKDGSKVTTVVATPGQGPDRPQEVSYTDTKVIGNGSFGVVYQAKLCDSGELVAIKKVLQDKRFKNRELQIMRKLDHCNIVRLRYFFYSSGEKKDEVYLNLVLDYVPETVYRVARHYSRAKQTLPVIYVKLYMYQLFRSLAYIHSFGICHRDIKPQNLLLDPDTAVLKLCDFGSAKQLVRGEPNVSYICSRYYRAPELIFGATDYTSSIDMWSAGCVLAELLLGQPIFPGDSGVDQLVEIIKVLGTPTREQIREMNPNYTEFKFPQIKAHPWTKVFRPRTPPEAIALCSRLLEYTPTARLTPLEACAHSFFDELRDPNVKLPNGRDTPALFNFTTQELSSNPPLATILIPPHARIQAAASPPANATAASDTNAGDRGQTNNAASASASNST

[10] = Inhibition of GSK3 at 10 uM
[11] = target: Dual specificity mitogen-activated protein kinase kinase 1 (Homo sapiens) (UniProt Q02750); assay: Inhibition of MEK1 at 10 uM
Sequence of Dual specificity mitogen-activated protein kinase kinase 1 (Homo sapiens) (Q02750 whole entry): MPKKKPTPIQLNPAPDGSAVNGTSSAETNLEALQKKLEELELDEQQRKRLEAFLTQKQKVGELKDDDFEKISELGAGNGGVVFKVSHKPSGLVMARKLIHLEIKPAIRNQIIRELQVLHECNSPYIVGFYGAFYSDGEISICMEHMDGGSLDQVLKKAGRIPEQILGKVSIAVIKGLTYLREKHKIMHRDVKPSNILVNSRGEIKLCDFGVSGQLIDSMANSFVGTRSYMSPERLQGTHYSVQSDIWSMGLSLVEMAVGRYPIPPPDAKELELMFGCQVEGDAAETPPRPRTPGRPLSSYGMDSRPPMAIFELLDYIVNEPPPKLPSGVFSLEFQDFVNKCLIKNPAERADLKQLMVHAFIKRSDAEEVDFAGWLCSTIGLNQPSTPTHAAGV

[12] = target: Vascular endothelial growth factor receptor 2 (Homo sapiens, UniProt P35968); assay: Inhibition of VEGFR2
Sequence of Vascular endothelial growth factor receptor 2 (P35968 whole entry): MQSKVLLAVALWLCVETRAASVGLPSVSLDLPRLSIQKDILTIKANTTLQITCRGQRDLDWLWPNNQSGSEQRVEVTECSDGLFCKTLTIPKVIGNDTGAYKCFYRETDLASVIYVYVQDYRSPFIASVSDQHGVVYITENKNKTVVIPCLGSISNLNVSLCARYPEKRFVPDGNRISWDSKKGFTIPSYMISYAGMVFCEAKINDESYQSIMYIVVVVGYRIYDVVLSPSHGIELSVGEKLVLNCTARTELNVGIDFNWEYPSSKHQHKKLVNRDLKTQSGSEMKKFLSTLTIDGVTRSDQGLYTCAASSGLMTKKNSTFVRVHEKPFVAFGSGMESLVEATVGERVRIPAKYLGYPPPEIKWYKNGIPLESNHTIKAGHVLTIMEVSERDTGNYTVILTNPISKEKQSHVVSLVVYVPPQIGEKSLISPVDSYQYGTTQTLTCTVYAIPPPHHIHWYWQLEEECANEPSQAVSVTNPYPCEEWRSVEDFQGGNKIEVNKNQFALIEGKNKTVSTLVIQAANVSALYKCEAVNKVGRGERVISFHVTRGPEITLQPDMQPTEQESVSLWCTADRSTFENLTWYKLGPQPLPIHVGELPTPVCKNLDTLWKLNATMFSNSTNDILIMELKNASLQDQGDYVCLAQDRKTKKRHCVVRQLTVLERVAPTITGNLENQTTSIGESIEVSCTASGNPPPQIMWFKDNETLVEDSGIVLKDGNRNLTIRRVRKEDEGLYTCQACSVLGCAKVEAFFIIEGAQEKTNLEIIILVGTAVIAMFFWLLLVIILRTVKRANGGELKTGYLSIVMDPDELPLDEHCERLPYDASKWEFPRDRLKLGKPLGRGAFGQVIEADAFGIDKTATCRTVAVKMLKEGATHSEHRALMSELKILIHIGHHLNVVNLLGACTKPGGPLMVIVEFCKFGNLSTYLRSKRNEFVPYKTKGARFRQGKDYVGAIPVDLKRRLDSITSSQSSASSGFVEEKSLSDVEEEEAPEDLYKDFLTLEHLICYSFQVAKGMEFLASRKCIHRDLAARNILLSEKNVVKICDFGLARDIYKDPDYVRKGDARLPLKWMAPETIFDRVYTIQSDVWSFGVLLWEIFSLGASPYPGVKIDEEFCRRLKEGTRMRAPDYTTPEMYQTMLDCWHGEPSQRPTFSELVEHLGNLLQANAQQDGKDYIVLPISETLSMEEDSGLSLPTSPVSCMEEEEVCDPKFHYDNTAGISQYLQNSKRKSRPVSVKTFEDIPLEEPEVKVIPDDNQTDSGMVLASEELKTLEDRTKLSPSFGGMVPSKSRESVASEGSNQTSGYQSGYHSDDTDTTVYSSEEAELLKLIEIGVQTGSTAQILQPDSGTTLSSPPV

[13] = Inhibition of MAPK at 10 uM

Sequence of Glycogen synthase kinase-3 beta (Homo sapiens, UniProt P49841) (P49841 whole entry): as the sequence (P18266 whole entry) above, with M240V, P390T, A392T, T400A, A402T counted along it

- IC50 [1]: 23 nM
SMILES: Nc1ncnc2oc(-c3cccnc3)c(-c3ccc(NS(=O)(=O)c4cccs4)cc3)c12

- IC50 [1]: > 15000 nM
SMILES: COc1ccc(-c2oc3ncnc(N)c3c2-c2ccc(OC)cc2)cc1

- IC50 [1]: > 15000 nM
SMILES: COc1ccc(-c2oc3ncnc(N)c3c2-c2ccc(NS(=O)(=O)c3ccccc3)cc2)cc1

- inhibition [2]: 29%
- inhibition [3]: -0%
- inhibition [4]: 7%
- inhibition [5]: 3%
- inhibition [6]: 44%
- inhibition [7]: 27%
- inhibition [8]: 3%
- EC50 [9]: 3200 nM
- inhibition [10]: 100%
- inhibition [11]: -0%
- IC50 [1]: 30 nM
- IC50 [12]: 1120 nM
- inhibition [13]: 5%
SMILES: Nc1ncnc2oc(-c3cccnc3)c(-c3ccc(NS(=O)(=O)c4ccccc4)cc3)c12

- IC50 [1]: 1590 nM
SMILES: Nc1ncnc2oc(-c3cccnc3)c(-c3ccc(NC(=O)c4cccc(F)c4)cc3)c12

- IC50 [1]: 1630 nM
SMILES: CC(=O)Nc1ccc(-c2c(-c3cccnc3)oc3ncnc(N)c23)cc1

- IC50 [1]: 475 nM
SMILES: CS(=O)(=O)Nc1ccc(-c2c(-c3cccnc3)oc3ncnc(N)c23)cc1
